From paper PMC7064889 (Chembiochem, 2019)

Experiments:
Assay type in all cases: cell-based, human
M21L cells = experiment: flow cytometry uptake, M21L cells
Method in brief: (§1)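 Cells (2×10^6) were incubated with fluorescently labelled cyclic RGD test peptide (30 μM) for 0, 10 or 30 min. They were washed with buffer and analysed by flow cytometry. The negative control received no peptide.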

M21 cells [1] = experiment: live cell imaging
Method in brief: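 Cells were grown overnight on glass-slip chambers and counterstained with LysoTracker Red DND-99. They were then incubated 10 min with fluorescent test peptide: 5 μM for the non-PEGylated peptide, 10 μM for the 5 kDa PEGylated peptide. Washing was careful but thorough. Confocal live-cell microscopy followed, with z-stacking and gain set in the peptide channel.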

M21 cells [2] = experiment: flow cytometry uptake, M21 cells
Method in brief: as §1

[3] = peptide 30 μM, 0, 10, 30 min, 37 °C, medium without FCS

c(RGDw(pyren‐1‐yl)K(PEG5000)) [peptide 2]
0 min sample versus negative control (no peptide), M21L (M21L cells; peptide 30 μM, 0 min): largely overlaps with the 0 min samples | flow cytometry fluorescence, M21L (M21L cells; [3]): not for αv deficient M21L cells | uptake in M21L cells (flow cytometry and live cell imaging) (M21L cells; αv-deficient M21L cells): no uptake in αv‐deficient M21L cells | colocalization with lysosomes, M21 (M21 cells [1]; LysoTracker Red DND-99, 10 min, 37 °C, peptide 1 5 μM, peptide 2 10 μM): colocalizes largely with lysosomes | localization by z-stacking, M21 (M21 cells [1]; Z-stack, peptide 10 μM, 10 min): presence of peptide inside the cells | mode of uptake (conclusion from flow cytometry and live cell imaging) (M21 cells [2]; M21 versus M21L cells, flow cytometry 30 μM plus imaging): integrin‐mediated endocytosis | 0 min sample versus negative control (no peptide), M21 (M21 cells [2]; peptide 30 μM, 0 min): largely overlaps with the 0 min samples | uptake selectivity M21 versus M21L, flow cytometry (M21 cells [2]; peptide 30 μM, 0, 10, 30 min): uptake of peptide 2 only by M21 cells | flow cytometry fluorescence, M21 (M21 cells [2]; [3]): significant fluorescence
